The compounds below were run against T1, Or5ar1 (Mus musculus) (UniProt Q8VGS3). Details: stereoisomer not certain.
T1 sequence (whole entry): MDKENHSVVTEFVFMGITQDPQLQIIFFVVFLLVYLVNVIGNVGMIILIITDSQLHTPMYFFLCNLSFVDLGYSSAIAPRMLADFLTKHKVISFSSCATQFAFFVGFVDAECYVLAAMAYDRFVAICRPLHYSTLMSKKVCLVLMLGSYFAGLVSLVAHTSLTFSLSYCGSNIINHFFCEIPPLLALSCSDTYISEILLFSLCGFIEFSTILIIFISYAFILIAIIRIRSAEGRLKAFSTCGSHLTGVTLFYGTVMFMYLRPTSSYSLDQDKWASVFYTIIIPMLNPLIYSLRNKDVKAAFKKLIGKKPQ
How it was run: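 Values were gathered from published papers (main text and supplementary material), with extra details requested from the original authors when needed, and checked for typos and inconsistencies. Each receptor–molecule pair is called responsive (active) if the original authors judged the measured signal statistically different from baseline, and non-responsive (inactive) otherwise. Assay methods varied by source, often transient mammalian cell-line luciferase assays. Recorded details include cell line, G-protein, co-transfected protein and tags.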

Odorant receptor agonist call, inactive:
CCCC=O, Cc1ccc(C(C)C)c(O)c1, CC(=O)OCc1ccc2c(c1)OCO2, OCCCCCCCCCO, CCOC(=O)C(C)CC (configuration not stated), CCCO, CCCC(C)C(=O)OCC (configuration not stated), OCC=Cc1ccccc1, CC(=O)C1(C)CC2=C(CCCC2(C)C)CC1C (configuration not stated), Cc1occc1SSc1ccoc1C, CCOC(=O)CC(C)C, C=C(C)C1CCC(C)C(O)C1 (configuration not stated), CC(C)=CCCC(C)=CCOC(=O)C(C)C, C=CC(=O)CCCCC, CC=C(C)C=O, C=C1C2CCC(C2)C1(C)C (configuration not stated), CC1(C)CC(=O)CC(=O)C1, CNc1ccccc1C(=O)OC, COC(OC)c1ccccc1, CCC=CCCC=CC=O, CCCCCOC(=O)CC, Cc1ccc(C(C)C)cc1, CC(C)CCN, CSSSC, COc1nccnc1C, CCCCCC(C=O)=Cc1ccccc1, C=CC(=C)CCC=C(C)CCC=C(C)C, CCCCCCC=CC=O, CCCCCCCCCC=CC=O, CCCCCCCCCCOC(C)=O, C1CCOCC1, CCCCCC=CCCC=O, O=C(O)CCCCCCCCC(=O)O, O=C(O)C1CCC1, CCc1occc(=O)c1O, CC=Cc1ccc(OC)cc1, CC(CC=O)CCCC(C)(C)O (configuration not stated)

— the M2OR odorant receptor database
